# Screening results deposited in PubChem BioAssay by The Scripps Research Institute Molecular Screening Center.
# CHO-K1 Ca antag: nonselective inhibitor or artifact in parental CHO-K1 cells | AID 602250 | 360,000 tested, 0.6% active | ATP-induced calcium, Fluo-8 fluorescence | inhibition, % at 3 µM;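 active means inhibition above a per-plate cutoff, the plate's mean sample inhibition plus 3 SD, cut at about 24% in these data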
# OX1R antag-1: antagonists of human orexin 1 receptor (OX1R). Orexin/Hypocretin receptor type 1 (Homo sapiens), O43613. OX1R-expressing cells, FRET antagonist read-out. inhibition, % at 6.6 µM. 330,000 tested, 1.8% active. AID 485270, 2010; in the data active means inhibition mostly above about 38%, no sharp cut-off; inactive means mostly below about 40%
# Target sequence (O43613 whole entry, looked up): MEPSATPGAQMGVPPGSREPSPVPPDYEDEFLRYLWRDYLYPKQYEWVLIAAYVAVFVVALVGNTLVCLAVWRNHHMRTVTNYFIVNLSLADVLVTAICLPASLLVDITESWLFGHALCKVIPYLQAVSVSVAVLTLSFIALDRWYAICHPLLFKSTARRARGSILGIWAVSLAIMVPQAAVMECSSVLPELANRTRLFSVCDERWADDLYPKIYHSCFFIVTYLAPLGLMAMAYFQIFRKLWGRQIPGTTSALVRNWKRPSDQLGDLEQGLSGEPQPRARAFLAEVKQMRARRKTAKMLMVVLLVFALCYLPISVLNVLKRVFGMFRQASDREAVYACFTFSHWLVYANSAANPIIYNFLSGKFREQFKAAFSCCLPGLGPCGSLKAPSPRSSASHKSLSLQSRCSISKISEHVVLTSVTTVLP
# CHO-K1 Ca PAM: nonselective calcium activators in parental CHO-K1 cells, primary screen, counter-screen for M1 PAM project, cell-based, Fluo-8 calcium fluorescence, full deck, 1536-well | ATP EC20; 0% at ATP EC20, 100% at ATP max | activation, % at 3 µM | 360,000 tested, 0.02% active;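 active means activation above the run cutoff, the mean activation of all test compounds plus 3 SD, cut at about 40% in these data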;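 further: peak over basal fluorescence ratio in a 140 s read after ATP addition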
# M1 ag parental: counter-screen for M1 agonists: effect in parental CHO-K1 cells | activation, % at 3 µM | 360,000 tested, 0.48% active | Fluo-8 calcium fluorescence; scaled to maximal ATP response, vehicle zero; in the data active means activation above about 15%;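 further: untransfected CHO-K1 host cells lacking M1 receptor as counterscreen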
# OX1R antag-2: OX1R (HCRTR1) antagonists, primary screen, fluorescence, CHO/OX1R cells, Fluo-8 calcium, orexin A; Orexin/Hypocretin receptor type 1 (Homo sapiens), O43613; Fluo-8 calcium fluorescence; inhibition, % at 5 µM; 330,000 tested, 0.43% active; AID 434989, 2010;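 active means inhibition above its plate's threshold, mean inhibition of all tested compounds on the plate plus 3 SD, cut at about 37% in these data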
# CHO parental Ca: ATP-evoked calcium signal inhibitors, parental CHO, primary screen, counter-screen for OX1R antagonist project, cell-based, fluorescence, Fluo-8 calcium dye; parental CHO-K1, ATP-induced calcium, Fluo-8 fluorescence; inhibition, % at 5.6 µM; 330,000 tested, 0.63% active;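 active means inhibition above that plate's mean sample inhibition plus 3 SD, cut at about 26% in these data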
#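 Assay system: parental CHO cells; Read-out basis: percent inhibition of ATP-evoked calcium rise, normalized to controls; Benchmarks: ATP and no-ATP DMSO wells; Compound dosing: single nominal dose of 5.6 µM per compound; Signal: Fluo-8 calcium dye fluorescence; Also added: ATP as calcium-mobilizing challenge; Repeats: singlicate.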
# OX1R HTRF conf: OX1R (HCRTR1) antagonists, confirmation, cell-based, HTRF; 1,800 tested, 49% active; shares compounds with OX1R antag-1; OX1R-expressing cells, HTRF antagonist assay; inhibition, % at 6.6 µM; in the data active means inhibition above about 55%;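 further: CHO cells expressing OX1R stimulated with orexin A at about EC80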
# CHO-K1 HTRF cnt: signal inhibition in parental CHO-K1 cells, counter-screen for OX1R antagonist project, cell-based, HTRF | shares compounds with OX1R antag-1 | HTRF counterscreen | inhibition, % at 6.6 µM | 1,800 tested, 48% active | AID 493232, 2011; in the data active means inhibition above about 17%
# Numbers stand for hits; n = inactive; x = not tested or not shown. A selection: hits, their analogues and other compounds. The true share with any hit is near 2.9%.
SMILES,CHO-K1 Ca antag,OX1R antag-1,CHO-K1 Ca PAM,M1 ag parental,OX1R antag-2,CHO parental Ca,OX1R HTRF conf,CHO-K1 HTRF cnt
Cc1cc(C(=O)NCc2ccco2)c2ccccc2n1,n,n,n,n,n,n,x,x
O=C(CN(C(=O)c1csnn1)c1ccccc1C(F)(F)F)NC1CCCCC1,n,n,n,n,n,n,x,x
NC(=S)c1cc2ccc(O)cc2oc1=O,n,x,n,n,x,x,x,x
CCOC(=O)c1ccc(NC(=O)c2cc3ccccc3o2)cc1,n,77.1,n,n,n,n,72.3,n
CC(C)(CC(=O)O)CC(=O)Nc1cc(C(F)(F)F)cc(C(F)(F)F)c1,n,n,n,n,n,n,x,x
O=Nc1c2nc3ccccc3n(O)c-2c2ccccc12,n,90.7,n,n,n,n,n,48.9
COc1ccc(NS(=O)(=O)c2cccc(C(=O)NCC(c3cccs3)N3CCOCC3)c2)cc1 (stereo not drawn),n,n,n,n,n,n,x,x
O=C(O)c1cccc2c1C(=O)c1ccccc1C2=O,n,85,n,n,n,n,64,110
Cc1ccc2cc3c(N)c(C(=O)N4CCOCC4)sc3nc2c1,n,n,n,n,n,n,x,x
O=C(COC(=O)/C=C/c1cnc2ccccc2n1)NCC(F)(F)F,n,n,n,n,n,n,x,x
CCCCOc1ccc(-c2nnc(-c3cc[n+](C)cc3)o2)cc1,n,102,n,n,n,n,88,74
COc1ccc(C=C2SC(=O)NC2=O)cc1OC,n,x,n,n,x,x,x,x
O=[N+]([O-])c1ccc(/C=N/n2cn[nH]c2=S)cc1,n,109,n,n,n,n,60,74
CC(=O)c1ccc(S(=O)(=O)NC2CCSc3ccccc32)cc1 (stereo not drawn),n,n,n,n,n,n,x,x
NS(=O)(=O)c1ccc(NCCCn2ccnc2)c([N+](=O)[O-])c1,n,80,n,n,n,n,n,50
CCC(NC(=O)c1ccc([N+](=O)[O-])cc1[N+](=O)[O-])c1ccccc1 (stereo not drawn),n,114,n,n,n,n,55,50
Cc1c(NC(=O)COC(=O)c2ccc(O)cc2)c(=O)n(-c2ccccc2)n1C,n,n,n,n,n,n,x,x
O=C(N/N=C/c1cccc([N+](=O)[O-])c1)c1cnccn1,n,106.3,n,n,n,n,n,61.0
CCOc1ccc(CCNC(=O)CCC(=O)N2CCOc3ccccc32)cc1OCC,n,n,n,n,n,n,x,x
O=C(CSc1nc2ccccc2[nH]1)Nc1cc(C(F)(F)F)ccc1N1CCOCC1,n,87,n,n,n,n,n,n
CCOC(=O)c1ccc(CNCc2ccccc2)cc1,n,79.9,n,n,n,n,n,n
Cc1cccc(-n2nc([N+](=O)[O-])c(=NC3CCN(Cc4ccccc4)CC3)n2O)c1,n,83.3,n,n,n,n,n,42.1
Cc1ccc(CNC(=O)c2ccc([N+](=O)[O-])o2)cc1,n,78.3,n,n,n,n,n,33.4
CCN(c1cccc(C)c1)C(C(=O)Nc1ccc(OC)cc1)c1cc2c(cc1[N+](=O)[O-])OCO2 (stereo not drawn),n,n,n,n,n,n,x,x
O=C(Cc1cccs1)Nc1cccc(-c2nc3ccccc3o2)c1,n,77,n,n,n,n,74,n
SMILES,CHO-K1 Ca antag,OX1R antag-1,CHO-K1 Ca PAM,M1 ag parental,OX1R antag-2,CHO parental Ca,OX1R HTRF conf,CHO-K1 HTRF cnt
CN1CCc2cc3c(c4c2[C@H]1[C@H](O)c1ccccc1-4)OCO3,n,119,n,n,n,n,66,35
N#Cc1ccc(NC(=O)COC(=O)c2cccnc2Cl)cc1,n,n,n,n,n,n,x,x
Cc1nn2c(nc1=O)SCC(c1ccccc1)=N2,n,145.1,n,n,n,n,n,62.2
CC(C)[n+]1ccn(C2=C([O-])c3ccccc3C(=O)/C2=N\S(=O)(=O)c2ccccc2)c1,n,77,n,n,n,n,69,96
CC1(C(=O)O)CCN1C(=O)COc1ccc(Cl)cc1 (stereo not drawn),n,x,n,n,x,x,x,x
CS(=O)(=O)N(CC(=O)N1CCN(Cc2ccccc2)CC1)c1cccc([N+](=O)[O-])c1,n,n,n,n,n,n,x,x
N#CCn1c(CN2CCCC2)nc2ccccc2c1=O,n,n,n,n,n,n,x,x
CC(CCc1ccccc1)NC(=O)C(Cc1ccccc1)NC(N)=O (stereo not drawn),n,n,n,n,n,n,x,x
CCCC(=O)NCc1nc2ccccc2n1CC(=O)c1ccccc1,n,n,n,n,n,n,x,x
Cc1ccc2nsnc2c1S(=O)(=O)NCc1ccncc1,n,103,n,n,n,n,n,37
Nc1c([N+](=O)[O-])cnnc1-c1ccccc1,n,80,n,n,n,n,93,101
CCCN(CCC)CCCNC(=O)c1cc2cc3ccc(OC)cc3nc2o1,n,123,n,n,n,n,n,58
COCCN=C1N[C@@H](c2cccc(C(F)(F)F)c2)C(C(=O)OC)=C(C)N1Cc1ccccc1,n,n,n,n,n,n,x,x
O=C(/C=C/Nc1ccc(Br)cn1)c1cccc(OC(F)F)c1,n,n,n,n,n,n,x,x
COc1ccc(-n2c(C)nc3c(cnn3-c3ccc(C)cc3)c2=O)cc1,n,n,n,n,n,n,x,x
O=C(CSc1cc(Cl)ccc1Cl)NC1CCCc2ccccc21 (stereo not drawn),n,n,n,n,n,n,x,x
CSc1nc2n(n1)C(c1cccs1)C1=C(CCCC1=O)N2 (stereo not drawn),n,106,n,n,n,n,n,n
CN(C)S(=O)(=O)Oc1ccc(C(=O)Nc2cccc(Cl)c2)cc1,n,n,n,n,n,n,x,x
CN(C)c1ccc(-c2nnc(-c3cccs3)o2)cc1,n,84,n,n,n,n,88,n
Cc1ccc(NC(=O)C2(C)CCN2CCc2ccccc2)cc1 (stereo not drawn),n,x,n,n,x,x,x,x
Cc1cnc([N+](=O)[O-])n1CCOC(=O)NC(=O)c1cccc(F)c1,n,77.9,n,n,n,n,59.6,n
CSc1nc(C)nc(N/C=C(\C#N)S(=O)(=O)c2ccccc2Cl)n1,n,n,n,n,n,n,x,x
